Reference: ChEMBL document CHEMBL3232844, “Synthesis and structure activity relationships of schweinfurthin indoles” (2014)

Assays:
Assay type in all cases: functional
786-0 = experiment: Cytotoxicity against human 786-0 cells
Summary of the method: (§1)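 Tested in a 60-cell-line human tumor panel screen; the read-out is growth inhibition, reported as GI50 for each cell line.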

PC-3 = experiment: Cytotoxicity against human PC3 cells; summary of the method: as §1
HCT-116 = experiment: Cytotoxicity against human HCT116 cells; summary of the method: as §1
U-251 = experiment: Cytotoxicity against human U251 cells
Summary of the method: (§2)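 Cell line run as part of the 60-cell-line screening panel; growth inhibition was reported as a GI50 for each line.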

SNB-75 = experiment: Cytotoxicity against human SNB75 cells; summary of the method: as §2
[1] = Cytotoxicity against human OVCAR4 cells; summary of the method: as §1
HT-29 = experiment: Cytotoxicity against human HT-29 cells; summary of the method: as §1
HOP-62 = experiment: Cytotoxicity against human HOP62 cells; summary of the method: as §1
[2] = Cytotoxicity against human UO31 cells; summary of the method: as §2
BT-549 = experiment: Cytotoxicity against human BT549 cells; summary of the method: as §1
HCC 2998 = experiment: Cytotoxicity against human HCC2998 cells; summary of the method: as §1
SN12C = experiment: Cytotoxicity against human SN12C cells; summary of the method: as §1
MDA-MB-435 = experiment: Cytotoxicity against human MDA-MB-435 cells; summary of the method: as §1
MOLT-4 = experiment: Cytotoxicity against human MOLT4 cells; summary of the method: as §1
TK-10 = experiment: Cytotoxicity against human TK10 cells; summary of the method: as §2
RXF 393 = experiment: Cytotoxicity against human RXF393 cells; summary of the method: as §1
ACHN = experiment: Cytotoxicity against human ACHN cells; summary of the method: as §1
KM12 = experiment: Cytotoxicity against human KM12 cells; summary of the method: as §1
SF-295 = experiment: Cytotoxicity against human SF295 cells; summary of the method: as §1
SK-OV-3 = experiment: Cytotoxicity against human SKOV3 cells; summary of the method: as §1
MDA-MB-231 = experiment: Cytotoxicity against human MDA-MB-231 cells; summary of the method: as §1
SF-268 = experiment: Cytotoxicity against human SF268 cells; summary of the method: as §1
NCI-H226 = experiment: Cytotoxicity against human NCI-H226 cells; summary of the method: as §1
[3] = Cytotoxicity against human UACC62 cells; summary of the method: as §2
MCF7 = experiment: Cytotoxicity against human MCF7 cells; summary of the method: as §1
CAKI-1 = experiment: Cytotoxicity against human Caki1 cells; summary of the method: as §1
HL-60(TB) = experiment: Cytotoxicity against human HL-60(TB) cells
Summary of the method: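 Tested within the NCI 60-cell-line screen, with GI50 as the read-out. Values are the average of two independent experiments. The lowest concentration tested was 10 nM.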

CCRF-CEM = experiment: Cytotoxicity against human CCRF-CEM cells
SK-MEL-2 = experiment: Cytotoxicity against human SK-MEL-2 cells; summary of the method: as §1
M14 = experiment: Cytotoxicity against human M14 cells; summary of the method: as §1
NCI-H460 = experiment: Cytotoxicity against human NCI-H460 cells; summary of the method: as §1
[4] = Cytotoxicity against human NCI-ADR-RES cells; summary of the method: as §1
[5] = Cytotoxicity against human OVCAR8 cells; summary of the method: as §1
NCI-H322M = experiment: Cytotoxicity against human NCI-H322M cells; summary of the method: as §1
SNB-19 = experiment: Cytotoxicity against human SNB19 cells; summary of the method: as §1
SR = experiment: Cytotoxicity against human SR cells; summary of the method: as §2
[6] = Cytotoxicity against human UACC257 cells; summary of the method: as §2
LOX IMVI = experiment: Cytotoxicity against human LOXIMVI cells; summary of the method: as §1
[7] = Cytotoxicity against human OVCAR3 cells; summary of the method: as §1
MDA-MB-468 = experiment: Cytotoxicity against human MDA-MB-468 cells; summary of the method: as §1
A498 = experiment: Cytotoxicity against human A498 cells; summary of the method: as §1
A549 = experiment: Cytotoxicity against human A549 cells; summary of the method: as §1
SK-MEL-5 = experiment: Cytotoxicity against human SK-MEL-5 cells; summary of the method: as §1
[8] = read-out: pLC50 (the source's name) (converted)

## COc1cc(/C=C/c2cc(O)c3c(C/C=C(\C)CCC=C(C)C)c[nH]c3c2)cc2c1O[C@]1(C)CC[C@@H](O)C(C)(C)[C@H]1C2
786-0
  GI50: 0.0468 µM
  LC50 (concentration killing 50% of cells): 5.62 µM
786-0; read-out: pTGI (converted)
  TGI: 1.12 µM
PC-3
  GI50: 0.457 µM
  LC50: > 100 µM
PC-3; read-out: pTGI (converted)
  TGI: 24.5 µM
HCT-116
  GI50: 1.38 µM
HCT-116; [8]
  CC50: > 100 µM
HCT-116; read-out: pTGI (converted)
  TGI: 22.9 µM
U-251
  GI50: 0.603 µM
U-251; [8]
  CC50: > 100 µM
U-251; read-out: pTGI (converted)
  TGI: > 100 µM
SNB-75
  GI50: 0.245 µM
SNB-75; [8]
  CC50: > 100 µM
SNB-75; read-out: pTGI (converted)
  TGI: 3.63 µM
[1]; OVCAR-4
  GI50: 6.46 µM
[1]; OVCAR-4, read-out: pLC50 (the source's name) (converted)
  CC50: > 100 µM
[1]; OVCAR-4, read-out: pTGI (converted)
  TGI: > 100 µM
HT-29
  GI50: 0.219 µM
HT-29; [8]
  CC50: 20.4 µM
HT-29; read-out: pTGI (converted)
  TGI: 1.66 µM
HOP-62
  GI50: 0.794 µM
HOP-62; [8]
  CC50: 8.71 µM
HOP-62; read-out: pTGI (converted)
  TGI: 2.75 µM
[2]; UO-31
  GI50: 0.933 µM
  LC50: 8.91 µM
[2]; UO-31, read-out: pTGI (converted)
  TGI: 2.95 µM
BT-549
  GI50: 0.525 µM
BT-549; [8]
  CC50: > 100 µM
BT-549; read-out: pTGI (converted)
  TGI: > 100 µM
HCC 2998
  GI50: 4.9 µM
HCC 2998; [8]
  CC50: > 100 µM
HCC 2998; read-out: pTGI (converted)
  TGI: 36.3 µM
SN12C
  GI50: 60.3 µM
  LC50: > 100 µM
SN12C; read-out: pTGI (converted)
  TGI: > 100 µM
MDA-MB-435
  GI50: 4.07 µM
MDA-MB-435; [8]
  CC50: > 100 µM
MDA-MB-435; read-out: pTGI (converted)
  TGI: > 100 µM
MOLT-4
  GI50: 0.282 µM
MOLT-4; [8]
  CC50: > 100 µM
MOLT-4; read-out: pTGI (converted)
  TGI: 2.51 µM
TK-10
  GI50: 16.6 µM
  LC50: > 100 µM
TK-10; read-out: pTGI (converted)
  TGI: > 100 µM
RXF 393
  GI50: 0.0661 µM
  LC50: 3.63 µM
RXF 393; read-out: pTGI (converted)
  TGI: 0.309 µM
ACHN
  GI50: 7.24 µM
  LC50 (concentration killing 50% of cells): > 100 µM
ACHN; read-out: pTGI (converted)
  TGI: > 100 µM
KM12
  GI50: 0.525 µM
KM12; [8]
  CC50: 5.37 µM
KM12; read-out: pTGI (converted)
  TGI: 1.78 µM
SF-295; read-out: GI50
  GI50: 0.11 µM
SF-295; read-out: pGI50 (converted)
  GI50: 0.112 µM
SF-295; [8]
  CC50: 2.88 µM
SF-295; read-out: pTGI (converted)
  TGI: 0.417 µM
SK-OV-3
  GI50: 5.13 µM
  LC50: > 100 µM
SK-OV-3; read-out: pTGI (converted)
  TGI: > 100 µM
MDA-MB-231
  GI50: 1.1 µM
  LC50: 85.1 µM
MDA-MB-231; read-out: pTGI (converted)
  TGI: 6.31 µM
SF-268
  GI50: 2.75 µM
SF-268; [8]
  CC50: > 100 µM
SF-268; read-out: pTGI (converted)
  TGI: > 100 µM
NCI-H226
  GI50: 24 µM
NCI-H226; [8]
  CC50: > 100 µM
NCI-H226; read-out: pTGI (converted)
  TGI: > 100 µM
[3]; UACC-62
  GI50: 1.26 µM
[3]; UACC-62, read-out: pLC50 (the source's name) (converted)
  CC50: > 100 µM
[3]; UACC-62, read-out: pTGI (converted)
  TGI: 4.68 µM
MCF7
  GI50: 0.617 µM
  LC50: 8.51 µM
MCF7; read-out: pTGI (converted)
  TGI: 2.45 µM
CAKI-1
  GI50: 0.447 µM
  LC50: 7.76 µM
CAKI-1; read-out: pTGI (converted)
  TGI: 1.82 µM
HL-60(TB)
  GI50: 0.398 µM
HL-60(TB); [8]
  CC50: > 100 µM
HL-60(TB); read-out: pTGI (converted)
  TGI: 12.3 µM
CCRF-CEM
  GI50: 0.724 µM
CCRF-CEM; [8]
  CC50: > 100 µM
CCRF-CEM; read-out: pTGI (converted)
  TGI: > 100 µM
SK-MEL-2
  GI50: 0.871 µM
SK-MEL-2; [8]
  CC50: > 100 µM
SK-MEL-2; read-out: pTGI (converted)
  TGI: 18.2 µM
M14
  GI50: 2 µM
M14; [8]
  CC50: > 100 µM
M14; read-out: pTGI (converted)
  TGI: 11.2 µM
NCI-H460
  GI50: 1.2 µM
NCI-H460; [8]
  CC50: 57.5 µM
NCI-H460; read-out: pTGI (converted)
  TGI: 6.61 µM
[4]
  GI50: 46.8 µM
[4]; [8]
  CC50: > 100 µM
[4]; read-out: pTGI (converted)
  TGI: > 100 µM
[5]; OVCAR-8
  GI50: 72.4 µM
[5]; OVCAR-8, read-out: pLC50 (the source's name) (converted)
  CC50: > 100 µM
[5]; OVCAR-8, read-out: pTGI (converted)
  TGI: > 100 µM
NCI-H322M
  GI50: 60.3 µM
NCI-H322M; [8]
  CC50: > 100 µM
NCI-H322M; read-out: pTGI (converted)
  TGI: > 100 µM
SNB-19
  GI50: 2.45 µM
SNB-19; [8]
  CC50: > 100 µM
SNB-19; read-out: pTGI (converted)
  TGI: > 100 µM
SR
  GI50: 0.55 µM
SR; [8]
  CC50: > 100 µM
SR; read-out: pTGI (converted)
  TGI: 29.5 µM
[6]; UACC-257
  GI50: 9.12 µM
[6]; UACC-257, read-out: pLC50 (the source's name) (converted)
  CC50: > 100 µM
[6]; UACC-257, read-out: pTGI (converted)
  TGI: 49 µM
LOX IMVI
  GI50: 1.26 µM
LOX IMVI; [8]
  CC50: 29.5 µM
LOX IMVI; read-out: pTGI (converted)
  TGI: 4.79 µM
[7]; OVCAR-3
  GI50: 33.9 µM
[7]; OVCAR-3, read-out: pLC50 (the source's name) (converted)
  CC50: > 100 µM
[7]; OVCAR-3, read-out: pTGI (converted)
  TGI: > 100 µM
MDA-MB-468
  GI50: 2 µM
  LC50: > 100 µM
MDA-MB-468; read-out: pTGI (converted)
  TGI: 44.7 µM
A498
  GI50: 1.2 µM
A498; [8]
  CC50: > 100 µM
A498; read-out: pTGI (converted)
  TGI: 9.77 µM
A549
  GI50: 2.57 µM
A549; [8]
  CC50: > 100 µM
A549; read-out: pTGI (converted)
  TGI: > 100 µM
SK-MEL-5
  GI50: 1.07 µM
SK-MEL-5; [8]
  CC50: 5.37 µM
SK-MEL-5; read-out: pTGI (converted)
  TGI: 2.4 µM
